High-throughput results from PubChem BioAssay.
Most compounds without a hit are left out; they make up all but 4.4% or so of the library.
T cruzi inh: T. cruzi replication inhibition. T. cruzi beta-gal in NIH3T3, luminescence, 90 h. inhibition, % (no concentration beside the values). actives 1.4% (n = 300,000). AID 1885;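 active means mean inhibition across valid replicates above about 55%, limit read from the data; inconclusive means mean below that limit but half or more replicates reach it; inactive means mean below it, under half of replicates reach it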;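 further: signal also drops with host cell toxicity which is not excluded here; 0% = plate median of DMSO wells and 100% = zero luminescence signal; higher percent means less beta-gal luminescence so fewer parasites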
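Incubation – ≥90 h infection period, 3 h prior cell attachment · System – NIH/3T3 fibroblasts plus reporter T. cruzi · Doses – compound pinned at 50 nL/well, DMSO · Read-out basis – percent inhibition of parasite-derived β-gal signal · Signal – luminescent β-galactosidase signal after 60 min lysis · Also added – 5000 T. cruzi trypomastigotes/well · Medium – Low-serum DMEM with 2% FBS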
HSF1 inhib: HSF1 inhibition; NIH3T3-HGL HSE-luciferase, MG132-induced, luminescence 8 h; active compounds read low; activity change, negative = inhibition, % at 7.5 µM (by protocol); actives 0.77% (n = 300,000); AID 2098;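 active means more than half of replicate wells show activity change below -50%, luminescence cut by over half; inconclusive means some wells, but at most half, below -50%; inactive means no replicate well below -50%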;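 further: luciferase reports HSF-1 transcriptional activity via heat shock element; 0% = median of DMSO wells and -100% = zero luminescence signal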
HSF1 activator: increases HSF-1 driven luciferase reporter signal | NIH3T3-HGL HSF-1 luciferase reporter, MG132, 8 h; 100% = twice DMSO control signal | activation, % at 9 µM | actives 1.7% (n = 300,000);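 active means mean replicate activation of at least 50% with a set share of replicates each reaching 50%; inconclusive means only one of those two conditions met; inactive means mean below 50% and too few replicates reaching it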;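 further: 0% = median of the neutral control wells and 100% = twice that signal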
HIF act: HIF pathway transcriptional activation; actives 0.32% (n = 300,000); U2OS HRE-luciferase reporter, luminescence; normalized: DMSO 0%, desferrioxamine 100%; activation, % at 7.5 µM (by protocol);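 active means mean activation of at least 10% of the iron chelator positive control signal, with at least half of replicates also reaching 10%; inconclusive means mean and replicate majority disagree about reaching 10%; inactive means mean and most replicates under 10%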
Calb FLC: affects C. albicans growth with fluconazole | C. albicans CaCi-2 + fluconazole, Alamar Blue growth, 48 h | growth inhibition, % (test concentration not listed) | actives 0.57% (n = 300,000);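 active means growth inhibition above about 58% in most replicates, limit read from the data, passing the limit was not always enough; inconclusive means exactly half the replicates above a set limit; inactive means most replicates below a set limit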;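 further: all wells also contain fluconazole at 8 µg/ml as a sub-toxic cotreatment; 0% = median of DMSO wells and 100% = median of geldanamycin control wells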
* = called active by the depositor; ? = inconclusive; . = not tested or not shown.

SMILES	T cruzi inh	HSF1 inhib	HSF1 activator	HIF act	Calb FLC
O=C(N/N=C/C1CC=CCC1)c1ccccc1O (stereo unspecified)	-22.0	-7.8	-7.2	0.0	-4.3
NC(N)=N/N=C/c1ccc(OCc2ccccc2Cl)cc1	68.7*	6.2	23.0	-0.3	-4.0
COC(=O)NCc1ccc(Cl)c(Cl)c1	-13.4	-0.4	5.6	1.5	-7.9
COc1cccc(NC(=O)[C@H](CC(C)C)NC(=O)[C@@H]2Cc3ccccc3CN2)c1	-9.5	27.8	34.6	0.4	8.3
Cc1csc(N/N=C/c2c(F)cccc2Cl)n1	12.3	-2.1	8.0	-25.2	-30.6
CCn1c(SCC(=O)NCc2ccco2)nc2ccccc2c1=O	-4.3	5.0	14.9	-0.3	-5.5
CC(C)Nc1ccc(Nc2ccnc3cc4ccccc4cc23)cc1	57.8*	6.1	1.0	-3.9	-0.5
COc1ccc(OC)c(NC(=O)C2CCCN(S(=O)(=O)c3c(C)nn(C)c3C)C2)c1 (stereo unspecified)	6.8	-71.6*	-78.4	0.0	-1.7
COc1ccc(Nc2oc(-c3ccc(OC)cc3)nc2C#N)cc1	16.6	52.9	67.7*	3.6	-0.4
N#C/C(=C/c1ccc(-c2cc(C(=O)O)cc(C(=O)O)c2)o1)c1nc2ccccc2s1	5.2	7.6	21.3	0.4	10.5
CCOc1ccc2nc(NC(=O)CSc3cn[nH]n3)sc2c1	-8.2	16.5	55.1*	-1.2	10.9
Cc1cc(S(=O)(=O)NC(C)C)ccc1OCC(=O)NCc1ccccc1	11.0	-3.4	-16.9	0.1	-5.1
Cc1cccc(OCCCCCn2ccnc2)c1	57.5*	1.4	28.7	-0.8	7.7
CN(C)CCCNC(=O)CCc1ncc(C(F)(F)F)cc1Cl	-6.4	-2.6	-4.9	-0.4	-10.4
CC1CCN(S(=O)(=O)c2cc([N+](=O)[O-])ccc2Cl)CC1	34.8	11.3	12.3	-0.9	-9.7
O=C(Nc1ccc(Cc2ccncc2)cc1)c1cccc([N+](=O)[O-])c1	-3.9	-0.1	10.7	-0.1	-2.9
COc1ccc(C(=O)Nc2ccc(S(=O)(=O)N3CCCC3)cc2)c(OC)c1	77.4*	-3.8	3.2	-0.6	-2.8
COC(=O)c1ccc(C(=O)OC)c(NC(=O)c2cccnc2)c1	-4.5	8.3	14.8	-24.6	-0.8
COc1ccc(NC(=O)N2C3CCCC2CC(NC(=O)c2ccccc2)C3)cc1 (stereo unspecified)	-7.8	0.6	-8.3	0.0	-1.5
Fc1ccc(-c2cc(-c3ccccc3)nc(-n3cccn3)n2)cc1	15.8	-68.7*	-75.2	0.0	11.6
COc1ccc2c(c1)CC/C2=N\OC(=O)c1cccc(C)c1	3.5	26.9	65.0*	3.1	7.8
CC(C)CCN(C(=O)CCCSc1nc2ccccc2[nH]1)c1c(N)n(Cc2ccccc2)c(=O)[nH]c1=O	9.3	16.2	7.3	-0.1	-12.2
O=c1c2ccccc2nnn1CSc1ccccc1F	2.9	29.5	81.5*	1.0	-36.4
O=C(c1c(F)cccc1F)N1CCN(CCOc2ccccc2)CC1	-9.1	7.7	40.8	-0.1	1.6
Cc1ccc(C(=O)NNC2CC(=O)N(c3ccc4c(c3)OCCO4)C2=O)cc1 (stereo unspecified)	-11.4	-0.9	-3.2	2.1	-10.9
SMILES	T cruzi inh	HSF1 inhib	HSF1 activator	HIF act	Calb FLC
CS(=O)(=O)N(CC(=O)Nc1c(F)cccc1F)c1ccc(C23CC4CC(CC(C4)C2)C3)cc1	69.6*	-15.2	-26.4	-0.6	4.8
CC(C)(C)c1ccc(C(=O)NNc2ccc(F)cc2F)cc1	.	-4.1	-1.9	0.5	87.4*
CCOc1ccc(C(=O)NC(=S)Nc2ccccc2N2CCOCC2)cc1Br	27.7	-1.2	4.7	0.2	-0.3
O=C(COc1ccccc1)NC(=S)Nc1cccc2cc(O)ccc12	3.9	66.4	85.0*	-0.1	1.8
CCOC(=O)C1(CCOc2ccccc2)CCN(Cc2cccc(-n3cccn3)c2)CC1	37.9	-59.6*	-69.7	0.1	26.8
CCOc1cccc2cc(C(=O)NCc3ccc(F)cc3)c(=N)oc12	3.3	-2.2	1.0	-0.2	-3.3
CC(=O)N(C1=C(Cl)C(=O)c2ccccc2C1=O)C1CCCCC1	57.7*	-27.7	-31.3	-0.6	31.2
Cc1cccc(NC(=O)/C(C#N)=C/c2cn(CC(=O)NCc3ccco3)c3ccccc23)c1C	-4.3	31.4	60.9*	-3.4	-13.2
O=C(NCCc1ccccc1)c1n[nH]c2ccccc12	11.8	35.0	59.4*	1.2	-15.2
CN1CCC(OC(=O)COc2ccc(Br)cc2)CC1	-17.2	2.6	8.7	0.1	1.7
CCOC(=O)c1ccc(NC(=S)N2CCN(C(=O)C3CCCO3)CC2)cc1 (stereo unspecified)	2.8	-27.7	-34.7	0.0	-8.7
Cc1cc2nc(-c3ccc(SCC(=O)Nc4ccc5c(c4)OCCO5)nc3)[nH]c2cc1C	18.0	.	.	3.3	12.6
O=C(/C=C/c1cc[n+](CC(=O)c2ccc3cccc4c3c2CC4)cc1)c1ccc2cccc3c2c1CC3	62.8*	5.4	7.5	-0.1	6.3
Cc1ccc(N=Nc2c(N)nn(-c3ccccc3)c2N)cc1	-26.9	-37.3	-35.2	3.8	?
O=C(C[n+]1ccc2ccccc2c1)c1cccc2ccccc12	11.5	2.8	2.8	0.0	9.5
Nc1nc(NC(=O)C(Cl)(Cl)Cl)nn1-c1ccccc1	-9.6	-76.8*	-81.9	0.0	-26.9
Cc1noc(C)c1CCC(=O)N1CCCC(CCC(=O)NCc2ccccc2F)C1 (stereo unspecified)	9.3	-2.8	-6.7	0.3	?
O=C(OCCOc1cccc(Cl)c1)c1cc(S(=O)(=O)N2CCCCC2)ccc1N1CCOCC1	64.8*	16.6	20.1	0.6	-0.7
Clc1cc(Cl)c(OCc2nc(-c3ccccn3)no2)cc1Cl	9.5	68.6	109.8*	-1.0	-9.7
c1ccc(CNc2nc(NCc3ccccc3)c3ccccc3n2)cc1	38.2	-59.8*	-64.6	-5.2	80.4*
C=CCN(CC=C)Cc1c(O)ccc2c(=O)c(-c3ccccc3)coc12	15.9	3.2	24.2	0.3	94.0*
O=C(N/N=C\C=C\c1ccco1)c1cc(-c2ccc3ccccc3c2)n[nH]1	-114.4	29.4	57.4*	3.5	20.3
COc1ccc(C(=O)NCCN2CCOCC2)c(OC)c1	-7.2	-4.4	-18.2	0.5	-19.4
Cc1ccc(OCC(O)CNC2CCCC2)c(C)c1 (stereo unspecified)	1.6	-1.1	-6.3	0.0	-1.2
